According to ChEMBL document CHEMBL4814057, “4-4-(Anilinomethyl)-3-[4-(trifluoromethyl)phenyl]-1H-pyrazol-1-ylbenzoic acid derivatives as potent anti-gram-positive bacterial agents” (Eur J Med Chem, 2021):
Converted amounts (≈) assume the structure as drawn.

What was measured:
Assay type in all cases: functional
Staphylococcus aureus [1] = assay: Inhibition of RNA synthesis in Staphylococcus aureus ATCC 29213 at 8 times MIC measured by liquid scintillation counter
Method in brief: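 Early-exponential cells in CAMHB added to drug (40x stock) in triplicate, with a no-drug control. After 30 min pre-incubation at room temperature, [3H]thymidine 3.0 µCi/tube (DNA) or [3H]uridine 0.5 µCi/tube (RNA) added for 30 min at room temperature. Stopped with cold TCA, precipitate filtered and washed, then scintillation counted.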

Enterococcus faecium [2] = assay: Antimicrobial activity against vancomycin-resistant Enterococcus faecium clinical isolate 1088168 by CLSI-based broth microdilution assay
Staphylococcus aureus [3] = assay: Antimicrobial activity against methicillin-resistant Staphylococcus aureus clinical isolate 1088064 by CLSI-based broth microdilution assay
Staphylococcus aureus [4] = assay: Antimicrobial activity against methicillin-sensitive Staphylococcus aureus clinical isolate 1088105 by CLSI-based broth microdilution assay
Enterococcus faecium [5] = assay: Antimicrobial activity against vancomycin-resistant Enterococcus faecium clinical isolate 1100440 by CLSI-based broth microdilution assay
Staphylococcus aureus [6] = assay: Antimicrobial activity against methicillin-sensitive Staphylococcus aureus clinical isolate 1088626 by CLSI-based broth microdilution assay
Enterococcus faecium [7] = assay: Antimicrobial activity against vancomycin-resistant Enterococcus faecium clinical isolate 1088228 by CLSI-based broth microdilution assay
Enterococcus faecium [8] = assay: Antimicrobial activity against vancomycin-resistant Enterococcus faecium clinical isolate 1088925 by CLSI-based broth microdilution assay
Enterococcus faecium [9] = assay: Antimicrobial activity against vancomycin-resistant Enterococcus faecium clinical isolate 1091282 by CLSI-based broth microdilution assay
Enterococcus faecium [10] = assay: Antimicrobial activity against vancomycin-resistant Enterococcus faecium clinical isolate 1089544 by CLSI-based broth microdilution assay
Enterococcus faecium [11] = assay: Antimicrobial activity against vancomycin-resistant Enterococcus faecium clinical isolate 1094112 by CLSI-based broth microdilution assay
Staphylococcus aureus [12] = assay: Antimicrobial activity against methicillin-resistant Staphylococcus aureus clinical isolate 1088610 by CLSI-based broth microdilution assay
Enterococcus faecium [13] = assay: Antimicrobial activity against vancomycin-resistant Enterococcus faecium clinical isolate 1091563 by CLSI-based broth microdilution assay
Staphylococcus aureus [14] = assay: Antimicrobial activity against methicillin-sensitive Staphylococcus aureus ATCC 29213 by CLSI-based broth microdilution assay
Staphylococcus aureus [15] = assay: Antimicrobial activity against methicillin-resistant Staphylococcus aureus clinical isolate 1089106 by CLSI-based broth microdilution assay
Enterococcus faecium [16] = assay: Antimicrobial activity against vancomycin-resistant Enterococcus faecium clinical isolate 1091720 by CLSI-based broth microdilution assay
Staphylococcus aureus [17] = assay: Antimicrobial activity against methicillin-resistant Staphylococcus aureus clinical isolate 1088888 by CLSI-based broth microdilution assay
Enterococcus faecium [18] = assay: Antimicrobial activity against vancomycin-resistant Enterococcus faecium clinical isolate 1088051 by CLSI-based broth microdilution assay
Staphylococcus aureus [19] = assay: Antimicrobial activity against methicillin-sensitive Staphylococcus aureus clinical isolate 1088060 by CLSI-based broth microdilution assay
Method in brief: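 Broth microdilution starting at 50 µg/ml with 2-fold serial dilutions; run in triplicate.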

Staphylococcus aureus [20] = assay: Inhibition of protein synthesis in Staphylococcus aureus ATCC 29213 at 8 times MIC measured by liquid scintillation counter

`CO[C@H]1/C=C/O[C@@]2(C)Oc3c(C)c(O)c4c(O)c(c(/C=N/N5CCN(C)CC5)c(O)c4c3C2=O)NC(=O)/C(C)=C\C=C\[C@H](C)[C@H](O)[C@@H](C)[C@@H](O)[C@@H](C)[C@H](OC(C)=O)[C@@H]1C` [RIFAMPIN] was tested, and the “inhibition (INH)” value (Staphylococcus aureus [1]) was 76.3%.
With `Cc1onc(-c2ccccc2)c1C(=O)N[C@@H]1C(=O)N2[C@@H]1SC(C)(C)[C@@H]2C(=O)O` [OXACILLIN] the MIC (Enterococcus faecium [2]) was > 32 µg/mL, the MIC (Staphylococcus aureus [3]) was 0.5 µg/mL (≈ 1.25 µM) and the MIC (Staphylococcus aureus [4]) was 1 µg/mL (≈ 2.49 µM). The MIC (Enterococcus faecium [5]) was > 32 µg/mL, the MIC (Staphylococcus aureus [6]) was 0.5 µg/mL (≈ 1.25 µM) and the MIC (Enterococcus faecium [7]) was > 32 µg/mL. For the same compound, the MIC (Enterococcus faecium [8]) was > 32 µg/mL, the MIC (Enterococcus faecium [9]) was > 32 µg/mL and the MIC (Enterococcus faecium [10]) was > 32 µg/mL. The MIC (Enterococcus faecium [11]) was > 32 µg/mL, the MIC (Staphylococcus aureus [12]) was 0.5 µg/mL (≈ 1.25 µM) and the MIC (Enterococcus faecium [13]) was > 32 µg/mL. The MIC (Staphylococcus aureus [14]) was 1 µg/mL (≈ 2.49 µM), the MIC (Staphylococcus aureus [15]) was 1 µg/mL (≈ 2.49 µM) and the MIC (Enterococcus faecium [16]) was > 32 µg/mL. For the same compound, the MIC (Staphylococcus aureus [17]) was 1 µg/mL (≈ 2.49 µM) and the MIC (Enterococcus faecium [18]) was > 32 µg/mL.
With `C[C@@H](O)[C@H]1C(=O)N2C(C(=O)O)=C(S[C@@H]3CN[C@H](C(=O)N(C)C)C3)[C@H](C)[C@H]12` [MEROPENEM] the MIC (Enterococcus faecium [2]) was 4 µg/mL (≈ 10.4 µM), the MIC (Staphylococcus aureus [4]) was 0.12 µg/mL (≈ 0.313 µM) and the MIC (Enterococcus faecium [5]) was 4 µg/mL (≈ 10.4 µM). For the same compound, the MIC (Staphylococcus aureus [6]) was 0.06 µg/mL (≈ 0.156 µM), the MIC (Staphylococcus aureus [19]) was 0.06 µg/mL (≈ 0.156 µM) and the MIC (Enterococcus faecium [11]) was 8 µg/mL (≈ 20.9 µM). For the same compound, the MIC (Enterococcus faecium [13]) was 2 µg/mL (≈ 5.22 µM), the MIC (Staphylococcus aureus [14]) was 0.06 µg/mL (≈ 0.156 µM) and the MIC (Enterococcus faecium [16]) was 8 µg/mL (≈ 20.9 µM). For the same compound, the MIC (Enterococcus faecium [18]) was 2 µg/mL (≈ 5.22 µM).
`CC(=O)NC[C@H]1CN(c2ccc(N3CCOCC3)c(F)c2)C(=O)O1` gave an inhibition (Staphylococcus aureus [20]) of 70.7%.
